Assay results pooled from the literature.
Target: Serine/threonine-protein kinase PLK4 (PLK4, Homo sapiens, UniProt O00444)
One construct used (O00444 1-970): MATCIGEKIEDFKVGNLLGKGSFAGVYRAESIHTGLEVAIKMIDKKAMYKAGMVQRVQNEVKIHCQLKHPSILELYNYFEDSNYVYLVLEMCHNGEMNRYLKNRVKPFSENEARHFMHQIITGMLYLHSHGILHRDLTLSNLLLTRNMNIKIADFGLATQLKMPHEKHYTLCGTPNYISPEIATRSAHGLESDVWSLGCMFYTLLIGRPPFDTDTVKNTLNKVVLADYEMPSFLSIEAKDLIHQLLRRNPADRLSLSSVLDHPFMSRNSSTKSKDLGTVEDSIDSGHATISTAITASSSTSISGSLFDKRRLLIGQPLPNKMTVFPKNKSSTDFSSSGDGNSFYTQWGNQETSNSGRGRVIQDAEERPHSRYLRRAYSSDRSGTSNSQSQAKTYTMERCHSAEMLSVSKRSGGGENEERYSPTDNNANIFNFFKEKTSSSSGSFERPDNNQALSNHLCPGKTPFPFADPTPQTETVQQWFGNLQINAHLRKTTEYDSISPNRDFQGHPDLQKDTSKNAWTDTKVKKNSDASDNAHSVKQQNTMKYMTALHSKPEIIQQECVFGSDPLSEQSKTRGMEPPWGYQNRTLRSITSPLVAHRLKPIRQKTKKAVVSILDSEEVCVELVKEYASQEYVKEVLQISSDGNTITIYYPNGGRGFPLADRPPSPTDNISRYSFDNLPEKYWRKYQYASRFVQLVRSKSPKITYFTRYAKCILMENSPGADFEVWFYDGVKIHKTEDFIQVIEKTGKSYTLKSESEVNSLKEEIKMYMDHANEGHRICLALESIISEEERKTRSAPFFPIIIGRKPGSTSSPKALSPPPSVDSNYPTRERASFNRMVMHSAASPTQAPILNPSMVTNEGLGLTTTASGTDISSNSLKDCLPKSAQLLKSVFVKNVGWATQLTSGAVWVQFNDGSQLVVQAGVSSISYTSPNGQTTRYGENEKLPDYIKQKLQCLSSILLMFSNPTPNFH

C=CC(=O)N1CCC[C@@H](n2nc(-c3ccc(Oc4ccccc4)cc3)c3c(N)ncnc32)C1
inhibition (enzyme activity; inhibitor; 1 µM): 5%

Cc1ccc(NC(=O)c2ccnc(C(F)(F)F)c2)cc1-c1cc(OCCO)nc(N2CCOCC2)c1
remaining binding (binding; competition with immobilised ligand; 1 µM): 75%

C#Cc1cc(-c2cc(Nc3nc(N[C@@H](C)c4ccc(F)cn4)ncc3Cl)n[nH]2)ccc1C=O
inhibition (enzyme activity; inhibitor; 0.2 µM): 80.7%

CCCCC(=O)Nc1ccc(-c2ccc3ncn(CCC)c(=O)c3c2)cn1
remaining binding (binding; competition with immobilised ligand; 0.5 µM): 100%

N#Cc1ccc(NC(=O)Nc2ccccc2)cc1
remaining binding (cell-free assay; competition with immobilised ligand; 25 µM): 61%

C[C@H]1CC[C@H](n2c3cnccc3c3cnc(Nc4ccc5c(n4)CCN(C(=O)CO)C5)nc32)CC1
remaining binding (binding; competition with immobilised ligand; 1 µM): 18%

C=CC(=O)N1CCC([C@@H]2CCNc3c(C(N)=O)c(-c4ccc(Oc5ccccc5)cc4)nn32)CC1
inhibition (enzyme activity; inhibitor; 1 µM): 1%

C1=C/COCc2cc(ccc2OCCN2CCCC2)Nc2nccc(n2)-c2cccc(c2)COC/1
remaining binding (binding; 0.1 µM): 42%

COc1ccc2oc(-c3ccc4nc(N)oc4c3)c/c(=N\c3ccccc3NC(=O)CCN)c2c1
remaining binding (binding; 1 µM): 98%
